pIC50: −log10 of the molar value.
Legend:
[1] = Permeability of the compound at pH 7.4 after 18 hrs by PAMPA-BBB assay
Homo sapiens = species on record: Homo sapiens; assay: Selectivity index, ratio of IC50 for human recombinant MAO-A to IC50 for human recombinant MAO-B
[2] = target: T1, Amine oxidase [flavin-containing] B (Homo sapiens, UniProt P27338); assay: Inhibition of human recombinant MAO-B preincubated for 30 mins followed by p-tyramine hydrochloride addition measured after 30 mins by Amplex red fluorescence based spectrophotometry
T1 sequence (P27338 whole entry): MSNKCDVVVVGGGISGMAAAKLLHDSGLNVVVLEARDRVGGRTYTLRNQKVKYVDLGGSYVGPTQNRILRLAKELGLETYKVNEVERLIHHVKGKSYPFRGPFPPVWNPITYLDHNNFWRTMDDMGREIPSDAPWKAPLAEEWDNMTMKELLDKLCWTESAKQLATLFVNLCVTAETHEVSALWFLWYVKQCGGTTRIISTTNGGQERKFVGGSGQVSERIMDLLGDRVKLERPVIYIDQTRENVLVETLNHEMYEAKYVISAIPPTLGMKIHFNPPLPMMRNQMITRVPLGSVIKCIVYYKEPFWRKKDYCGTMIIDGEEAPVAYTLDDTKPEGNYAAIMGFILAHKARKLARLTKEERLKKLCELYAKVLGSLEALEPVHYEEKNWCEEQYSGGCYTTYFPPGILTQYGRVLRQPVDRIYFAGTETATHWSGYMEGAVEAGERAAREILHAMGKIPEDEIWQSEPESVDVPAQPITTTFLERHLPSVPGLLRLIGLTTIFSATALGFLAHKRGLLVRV

[3] = target: T2, Amine oxidase [flavin-containing] A (Homo sapiens, UniProt P21397); assay: Inhibition of human recombinant MAO-A preincubated for 30 mins followed by p-tyramine hydrochloride addition measured after 30 mins by Amplex red fluorescence based spectrophotometry
T2 sequence (P21397 whole entry): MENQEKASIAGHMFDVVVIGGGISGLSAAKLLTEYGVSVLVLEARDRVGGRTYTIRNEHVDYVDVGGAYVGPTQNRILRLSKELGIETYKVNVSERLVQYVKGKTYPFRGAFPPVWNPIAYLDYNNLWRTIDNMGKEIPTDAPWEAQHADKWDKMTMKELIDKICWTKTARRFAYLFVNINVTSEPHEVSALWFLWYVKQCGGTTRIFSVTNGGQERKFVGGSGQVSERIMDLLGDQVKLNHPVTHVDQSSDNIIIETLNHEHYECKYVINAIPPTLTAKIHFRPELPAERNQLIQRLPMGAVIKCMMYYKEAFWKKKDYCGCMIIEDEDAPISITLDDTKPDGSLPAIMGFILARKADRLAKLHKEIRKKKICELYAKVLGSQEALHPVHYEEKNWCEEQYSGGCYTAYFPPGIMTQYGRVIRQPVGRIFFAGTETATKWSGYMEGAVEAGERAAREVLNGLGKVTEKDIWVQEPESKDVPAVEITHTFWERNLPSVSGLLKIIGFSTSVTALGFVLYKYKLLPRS
Summary of the method: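 hrMAO-A at 0.36 U/mL preincubated with serial inhibitor dilutions for 30 min at 37 °C. Reaction started by adding 1 mM tyramine, 0.04 U/mL HRP and Amplex UltraRed in 0.25 mM sodium phosphate pH 7.4 (final). Resorufin fluorescence read at 530/590 nm for at least 30 min. No-compound activity set as 100%. Interference checked without enzyme.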

[4] = target: T1, Amine oxidase [flavin-containing] B; assay: Time-dependent inhibition of human recombinant MAO-B at 10 uM preincubated with enzyme followed by p-tyramine hydrochloride substrate addition by Amplex red fluorescence based spectrophotometry
Summary of the method: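 hrMAO-B was preincubated with inhibitor at 10 µM for 0–360 min. After each preincubation, activity was measured in the standard Amplex UltraRed/tyramine/HRP fluorometric assay at 530/590 nm. Results were expressed as % of control samples versus preincubation time.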

[5] = target: T1, Amine oxidase [flavin-containing] B; assay: Irreversible inhibition of human recombinant MAO-B at 50 uM preincubated for 1 h followed by 100 fold enzyme dilution and p-tyramine hydrochloride substrate addition measured after 40 mins by Amplex red fluorescence based spectrophotometry

Q: With `CN(C)CCCN1c2ccccc2Sc2ccccc21` [PROMAZINE] as the molecule, how does the Papp at 18 h [1] read?
A: 8.8 to 13.8 ×10⁻⁶ cm/s

Q: With `C#CCN(C)Cc1cn(CC)nn1` as the molecule, how does the Ratio IC50 (Homo sapiens) read?
A: 0.5

Q: What about the pIC50 [2] of the same molecule?
A: 3.60

Q: And the pIC50 [3]?
A: 3.87

Q: With `CCn1cc(C(=O)O)c(=O)c2cc(F)c(N3CCNC(C)C3)c(F)c21` (stereo not given) [LOMEFLOXACIN] as the molecule, how does the Papp at 18 h [1] read?
A: < 0.78 ×10⁻⁶ cm/s

Q: Which Ratio IC50 (Homo sapiens) does the source give for `C#CCN(C)CCc1nnn(CC)c1C` here?
A: 0.4

Q: What about the pIC50 [2] of the same molecule?
A: 3.62

Q: And the pIC50 [3]?
A: 4.04

Q: Which Ratio IC50 (Homo sapiens) does the source give for `C#CCN(C)Cc1nnn(CC)c1C` here?
A: 2.6

Q: And the pIC50 [2]?
A: 3.98

Q: What about the pIC50 [3] of the same molecule?
A: 3.57

Q: For `Clc1cccc(Cl)c1N=C1NCCN1` [CLONIDINE], which Papp at 18 h [1] is on record?
A: 5.3 to 6.5 ×10⁻⁶ cm/s

Q: With `C#CCN(C)Cc1nnn(C)c1CCCC` as the molecule, how does the Ratio IC50 (Homo sapiens) read?
A: < 3.2

Q: And the pIC50 [2]?
A: 4.02

Q: And the Papp at 18 h [1]?
A: 29.9 ×10⁻⁶ cm/s

Q: And the pIC50 [3]?
A: > 3.52

Q: With `CN/C(=N/CCSCc1nc[nH]c1C)NC#N` [CIMETIDINE] as the molecule, how does the Papp at 18 h [1] read?
A: < 0.7 ×10⁻⁶ cm/s

Q: For `CCn1cc(C(=O)O)c(=O)c2cc(F)c(N3CCNCC3)cc21` [NORFLOXACIN], which Papp at 18 h [1] is on record?
A: 0.1 to 0.9 ×10⁻⁶ cm/s

Q: With `C#CCN(C)Cc1cn(Cc2ccccc2)nn1` as the molecule, how does the Ratio IC50 (Homo sapiens) read?
A: > 3.9

Q: And the pIC50 [2]?
A: 3.89

Q: And the Papp at 18 h [1]?
A: 2.3 ×10⁻⁶ cm/s

Q: And the pIC50 [3]?
A: < 3.30

Q: Which results are given for `C#CCN(C)Cc1cn(CCc2ccccc2)nn1`?
A: Ratio IC50 (Homo sapiens): > 44.6; pIC50 [2]: 4.95; Papp at 18 h [1]: 0.6 ×10⁻⁶ cm/s; pIC50 [3]: < 3.30

Q: Which Ratio IC50 (Homo sapiens) does the source give for `C#CCN(C)CCc1cn(Cc2ccccc2)nn1` here?
A: 27.7

Q: And the pIC50 [2]?
A: 5.46

Q: What about the Papp at 18 h [1] of the same molecule?
A: 15.6 ×10⁻⁶ cm/s

Q: And the TDI [4]?
A: Active

Q: And the pIC50 [3]?
A: 4.01

Q: What about the “inhibition (INH)” value [5] of the same molecule?
A: Active

Q: For `C#CCN(C)CCc1nnn(C(C)c2ccccc2)c1C` (stereo not given), which Ratio IC50 (Homo sapiens) is on record?
A: 0.4

Q: And the pIC50 [2]?
A: 3.87

Q: What about the Papp at 18 h [1] of the same molecule?
A: 20 ×10⁻⁶ cm/s

Q: What about the pIC50 [3] of the same molecule?
A: 4.33

Q: For `CN1C(C(=O)Nc2ccccn2)=C(O)c2ccccc2S1(=O)=O` [PIROXICAM], which Papp at 18 h [1] is on record?
A: 1.93 to 2.5 ×10⁻⁶ cm/s

Q: What does the source list for `C#CCN(C)CCc1cn(CCc2ccccc2)nn1`?
A: Ratio IC50 (Homo sapiens): 0.3; pIC50 [2]: 3.76; Papp at 18 h [1]: 14.8 ×10⁻⁶ cm/s; pIC50 [3]: 4.25

Q: For `CNCCCN1c2ccccc2CCc2ccccc21` [DESIPRAMINE], which Papp at 18 h [1] is on record?
A: 12 to 17.8 ×10⁻⁶ cm/s

Q: Which Ratio IC50 (Homo sapiens) does the source give for `C#CCN(C)CCc1nnn(-c2ccccc2)c1CCC` here?
A: 0.2

Q: What about the pIC50 [2] of the same molecule?
A: 3.80

Q: And the Papp at 18 h [1]?
A: 17.2 ×10⁻⁶ cm/s

Q: And the pIC50 [3]?
A: 4.58

Q: What does the source list for `C#CCN(C)CCc1nnn(-c2ccccc2)c1CCCC`?
A: Ratio IC50 (Homo sapiens): 0.1; pIC50 [2]: 3.81; Papp at 18 h [1]: 21.4 ×10⁻⁶ cm/s; pIC50 [3]: 4.76

Q: Which Ratio IC50 (Homo sapiens) does the source give for `C#CCN(C)CCc1nnn(-c2ccccc2)c1CC` here?
A: 0.04

Q: What about the pIC50 [2] of the same molecule?
A: 3.67

Q: And the Papp at 18 h [1]?
A: 17 ×10⁻⁶ cm/s

Q: And the pIC50 [3]?
A: 5.12

Q: For `C#CCN(C)CCc1cn(CC)nn1`, which Ratio IC50 (Homo sapiens) is on record?
A: 1.5

Q: What about the pIC50 [2] of the same molecule?
A: 3.43

Q: And the pIC50 [3]?
A: 3.26

Q: With `C#CCN(C)Cc1cccc(Cc2cn(C)nn2)c1` as the molecule, how does the Ratio IC50 (Homo sapiens) read?
A: 0.03

Q: And the pIC50 [2]?
A: 4.19

Q: And the Papp at 18 h [1]?
A: 15.6 ×10⁻⁶ cm/s

Q: What about the pIC50 [3] of the same molecule?
A: 5.68

Q: Which results are given for `C#CCN(C)Cc1ccc(Cc2cn(C)nn2)cc1`?
A: Ratio IC50 (Homo sapiens): 0.9; pIC50 [2]: 6.22; Papp at 18 h [1]: 14.8 ×10⁻⁶ cm/s; pIC50 [3]: 6.30

Q: With `CC(=O)[C@H]1CC[C@H]2[C@@H]3CCC4=CC(=O)CC[C@]4(C)[C@H]3CC[C@]12C` [PROGESTERONE] as the molecule, how does the Papp at 18 h [1] read?
A: 9.3 to 16.8 ×10⁻⁶ cm/s

Q: With `C#CCN(C)CCc1ccc(Cc2cn(C)nn2)cc1` as the molecule, how does the Ratio IC50 (Homo sapiens) read?
A: 5.3

Q: And the pIC50 [2]?
A: 5.28

Q: And the Papp at 18 h [1]?
A: 4.5 ×10⁻⁶ cm/s

Q: And the pIC50 [3]?
A: 4.56

From ChEMBL document CHEMBL4477223, “Design, synthesis and biological evaluation of N-methyl-N-[(1,2,3-triazol-4-yl)alkyl]propargylamines as novel monoamine oxidase B inhibitors” (Bioorg Med Chem, 2016)
